ChEMBL document CHEMBL1154814, “Synthesis and antimicrobial activities of 3-O-alkyl analogues of (+)-catechin: improvement of stability and proposed action mechanism” (Eur J Med Chem, 2010)
Values after ≈ are worked out from the molar mass of the structure shown.

Tests used:
Enterococcus faecalis = assay: Antibacterial activity against Enterococcus faecalis ATCC 29212 after 24 hrs by NCCLS method; assay type: functional; settings: ATCC 29212, 24 h
Summary of the method: (§1)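 Agar dilution on Mueller Hinton agar. Overnight cultures on soybean casein digest agar at 37 °C were adjusted to 0.5 McFarland, then diluted 10-fold to 1.2 × 10^7 CFU/mL. 10 µL of each culture was spotted, incubated at 35 °C for 24 h. MIC taken as the lowest concentration preventing growth. Triplicates.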

Candida tropicalis = assay: Antifungal activity against Candida tropicalis IFO 10241 after 24 to 72 hrs by NCCLS method; assay type: functional
Summary of the method: (§2)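 Yeasts were grown overnight on Sabouraud dextrose agar at 35 °C and adjusted in saline to 0.5 McFarland (1.0–5.0 × 10^6 cells/mL). This stock was diluted 1:100 then 1:20 to 5.0 × 10^2–2.5 × 10^3 cells/mL. Tubes were incubated at 35 °C for 48 h in ambient air. MIC taken as the lowest concentration preventing growth. Triplicates.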

Escherichia coli [1] = assay: Antibacterial activity against Escherichia coli ATCC 25922 after 24 hrs by NCCLS method; assay type: functional; settings: ATCC 25922, 24 h; summary of the method: as §1
Klebsiella pneumoniae = assay: Antibacterial activity against Klebsiella pneumoniae ATCC 10031 after 24 hrs by NCCLS method; assay type: functional; settings: ATCC 10031, 24 h; summary of the method: as §1
Escherichia coli [2] = assay: Antibacterial activity against Escherichia coli ATCC 10536 after 24 hrs by NCCLS method; assay type: functional; settings: ATCC 10536, 24 h; summary of the method: as §1
Clavispora lusitaniae = assay: Antifungal activity against Candida lusitaniae ATCC 42720 after 24 to 72 hrs by NCCLS method; assay type: functional; summary of the method: as §2
Proteus mirabilis = assay: Antibacterial activity against Proteus mirabilis ATCC 27853 after 24 hrs by NCCLS method; assay type: functional; summary of the method: as §1
[3] = system: Staphylococcus epidermidis; assay: Antibacterial activity against Staphylococcus epidermidis ATCC 0155 after 24 hrs by NCCLS method; assay type: functional; settings: ATCC 0155, 24 h; summary of the method: as §1
Staphylococcus aureus = assay: Antibacterial activity against Staphylococcus aureus ATCC 25923 after 24 hrs by NCCLS method; assay type: functional; settings: ATCC 25923, 24 h; summary of the method: as §1
Bacillus subtilis = assay: Antibacterial activity against Bacillus subtilis ATCC 6633 after 24 hrs by NCCLS method; assay type: functional; settings: ATCC 6633, 24 h; summary of the method: as §1
Pichia kudriavzevii = assay: Antifungal activity against Candida krusei IFO 1664 after 24 to 72 hrs by NCCLS method; assay type: functional; summary of the method: as §2
Micrococcus luteus = assay: Antibacterial activity against Micrococcus luteus ATCC 10240 after 24 hrs by NCCLS method; assay type: functional; settings: ATCC 10240, 24 h; summary of the method: as §1
Candida albicans = assay: Antifungal activity against Candida albicans ATCC 10231 after 24 to 72 hrs by NCCLS method; assay type: functional; summary of the method: as §2
[4] = Chemical stability in PBS buffer at pH 7.4 assessed as compound remaining after 16 hrs by HPLC; assay type: physicochemical; settings: read-out: Stability
Summary of the method: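 Compound at 200 µM in 1% DMSO / 50 mM PBS, pH 7.4, incubated at 37 °C without cells; pH was checked before and after. Samples went onto a C-18 HPLC column (35/65 CH3CN/H2O, 1 mL/min, column at 37 °C). Percent remaining was taken from peak integration against an internal standard at 254 nm.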

[5] = Drug uptake assessed as incorporation into egg phosphatidylcholine liposome by HPLC; assay type: ADME; settings: artificial membrane
Summary of the method: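 Egg PC liposomes were diluted 10-fold in PBS, untrapped glucose was removed by centrifugation, and lipid was adjusted to 1 mg/mL. Compound in ethanol was added to final 50 µM with 10% ethanol. Percent incorporated into bilayers was derived from HPLC peak integration of compound left in solution.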

SMILES	MIC (Enterococcus faecalis)	MIC (Candida tropicalis)	MIC (Escherichia coli [1])	MIC (Klebsiella pneumoniae)	MIC (Escherichia coli [2])	MIC (Clavispora lusitaniae)	MIC (Proteus mirabilis)	MIC [3]	MIC (Staphylococcus aureus)	MIC (Bacillus subtilis)	MIC (Pichia kudriavzevii)	MIC (Micrococcus luteus)	MIC (Candida albicans)	remaining at 16 h [4]	Drug uptake [5]
CCCO[C@H]1Cc2c(O)cc(O)cc2O[C@@H]1c1ccc(O)c(O)c1	64 µg/mL (≈ 193 µM)	> 128 µg/mL	> 128 µg/mL	> 128 µg/mL	> 128 µg/mL	> 128 µg/mL	> 128 µg/mL	64 µg/mL (≈ 193 µM)	64 µg/mL (≈ 193 µM)	128 µg/mL (≈ 385 µM)	> 128 µg/mL	32 µg/mL (≈ 96.3 µM)	> 128 µg/mL		
CCCCCCCCCC(=O)O[C@H]1Cc2c(O)cc(O)cc2O[C@@H]1c1ccc(O)c(O)c1														75%	
CCCCCCCCCCO[C@H]1Cc2c(O)cc(O)cc2O[C@@H]1c1ccc(O)c(O)c1														> 90%	100%
CCCCCCCCCCCCO[C@H]1Cc2c(O)cc(O)cc2O[C@@H]1c1ccc(O)c(O)c1															100%
COc1cc(CO[C@H]2Cc3c(O)cc(O)cc3O[C@@H]2c2ccc(O)c(O)c2)cc(OC)c1OC	64 µg/mL (≈ 136 µM)	128 µg/mL (≈ 272 µM)	> 128 µg/mL	128 µg/mL (≈ 272 µM)	64 µg/mL (≈ 136 µM)	64 µg/mL (≈ 136 µM)		32 µg/mL (≈ 68 µM)	32 µg/mL (≈ 68 µM)	32 µg/mL (≈ 68 µM)	128 µg/mL (≈ 272 µM)	16 µg/mL (≈ 34 µM)	64 µg/mL (≈ 136 µM)		
CCCCCCO[C@H]1Cc2c(O)cc(O)cc2O[C@@H]1c1ccc(O)c(O)c1															100%
CCCCCCCCO[C@H]1Cc2c(O)cc(O)cc2O[C@@H]1c1ccc(O)c(O)c1															100%
CCCCCCCCCCCCCCO[C@H]1Cc2c(O)cc(O)cc2O[C@@H]1c1ccc(O)c(O)c1															100%
CCCCCCCCCCCCCCCCO[C@H]1Cc2c(O)cc(O)cc2O[C@@H]1c1ccc(O)c(O)c1															100%
Oc1cc(O)c2c(c1)O[C@H](c1ccc(O)c(O)c1)[C@@H](OCc1ccccc1)C2	32 µg/mL (≈ 84.1 µM)	> 128 µg/mL	> 128 µg/mL	128 µg/mL (≈ 336 µM)	> 128 µg/mL	> 128 µg/mL	128 µg/mL (≈ 336 µM)	64 µg/mL (≈ 168 µM)	64 µg/mL (≈ 168 µM)	64 µg/mL (≈ 168 µM)	> 128 µg/mL	32 µg/mL (≈ 84.1 µM)	> 128 µg/mL		
Oc1cc(O)c2c(c1)O[C@H](c1ccc(O)c(O)c1)[C@H](O)C2 [(-)-EPICATECHIN]	> 128 µg/mL	> 128 µg/mL	> 128 µg/mL	> 128 µg/mL	> 128 µg/mL	> 128 µg/mL	> 128 µg/mL	> 128 µg/mL	> 128 µg/mL	> 128 µg/mL	> 128 µg/mL	> 128 µg/mL	> 128 µg/mL		
C[C@@H]1[C@H](O)[C@@H](C)/C=C/C=C/C=C/C=C/C=C/C=C/C=C/[C@H](O[C@@H]2O[C@H](C)[C@@H](O)[C@H](N)[C@@H]2O)C[C@@H]2O[C@](O)(C[C@@H](O)C[C@@H](O)[C@H](O)CC[C@@H](O)C[C@@H](O)CC(=O)O[C@H]1C)C[C@H](O)[C@H]2C(=O)O [AMPHOTERICIN B]		0.5 µg/mL (≈ 0.541 µM)				0.5 µg/mL (≈ 0.541 µM)					0.5 µg/mL (≈ 0.541 µM)		0.25 µg/mL (≈ 0.271 µM)		
Oc1cc(O)c2c(c1)O[C@H](c1ccc(O)c(O)c1)[C@@H](O)C2 [CIANIDANOL]	> 128 µg/mL	> 128 µg/mL	> 128 µg/mL	> 128 µg/mL	> 128 µg/mL	> 128 µg/mL	> 128 µg/mL	> 128 µg/mL	> 128 µg/mL	> 128 µg/mL	> 128 µg/mL	> 128 µg/mL	> 128 µg/mL		
O=C(O)c1cn(C2CC2)c2cc(N3CCNCC3)c(F)cc2c1=O [CIPROFLOXACIN]	0.5 µg/mL (≈ 1.51 µM)			< 0.06 µg/mL			0.125 µg/mL (≈ 0.377 µM)	0.25 µg/mL (≈ 0.754 µM)	0.25 µg/mL (≈ 0.754 µM)	< 0.06 µg/mL		< 0.06 µg/mL			
O=C(O[C@@H]1Cc2c(O)cc(O)cc2O[C@@H]1c1ccc(O)c(O)c1)c1cc(O)c(O)c(O)c1 [EPICATECHIN GALLATE]	> 128 µg/mL	> 128 µg/mL	> 128 µg/mL	> 128 µg/mL	> 128 µg/mL	> 128 µg/mL	> 128 µg/mL	> 128 µg/mL	> 128 µg/mL	> 128 µg/mL	> 128 µg/mL	> 128 µg/mL	> 128 µg/mL		
Oc1cc(O)c2c(c1)O[C@H](c1cc(O)c(O)c(O)c1)[C@H](O)C2 [EPIGALLOCATECHIN]	> 128 µg/mL	> 128 µg/mL	> 128 µg/mL	> 128 µg/mL	> 128 µg/mL	> 128 µg/mL	> 128 µg/mL	> 128 µg/mL	> 128 µg/mL	> 128 µg/mL	> 128 µg/mL	> 128 µg/mL	> 128 µg/mL		
O=C(O[C@@H]1Cc2c(O)cc(O)cc2O[C@@H]1c1cc(O)c(O)c(O)c1)c1cc(O)c(O)c(O)c1 [EPIGALOCATECHIN GALLATE]	> 128 µg/mL	> 128 µg/mL	> 128 µg/mL	> 128 µg/mL	> 128 µg/mL	> 128 µg/mL	> 128 µg/mL	128 µg/mL (≈ 279 µM)	> 128 µg/mL	> 128 µg/mL	> 128 µg/mL	32 µg/mL (≈ 69.8 µM)	> 128 µg/mL	15%	Not Active
CCC(C)n1ncn(-c2ccc(N3CCN(c4ccc(OCC5COC(Cn6cncn6)(c6ccc(Cl)cc6Cl)O5)cc4)CC3)cc2)c1=O (configuration not stated) [ITRACONAZOLE]		0.06 µg/mL (≈ 0.085 µM)				0.125 µg/mL (≈ 0.177 µM)					0.25 µg/mL (≈ 0.354 µM)		0.06 µg/mL (≈ 0.085 µM)		
NC[C@H]1O[C@H](O[C@H]2[C@H](O)[C@@H](O[C@H]3O[C@H](CO)[C@@H](O)[C@H](N)[C@H]3O)[C@H](N)C[C@@H]2N)[C@H](O)[C@@H](O)[C@@H]1O.O=S(=O)(O)O [KANAMYCIN SULFATE]	32 µg/mL		8 µg/mL	64 µg/mL	8 µg/mL		32 µg/mL	4 µg/mL	16 µg/mL	2 µg/mL		8 µg/mL			
